Most compounds without a hit are left out; they make up all but 2.9% or so of the library.
OX1R antag-1: antagonists of human orexin 1 receptor (OX1R) | Orexin/Hypocretin receptor type 1 (Homo sapiens), O43613 | OX1R-expressing cells, FRET antagonist read-out | inhibition, % at 6.6 µM | 330,000 compounds, 1.8% hits; in the data active = inhibition mostly above about 38%, no sharp cut-off; inactive = mostly below about 40%;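 note: 0% = agonist challenge alone and 100% = reference antagonist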
M1 ag parental: counter-screen for M1 agonists: effect in parental CHO-K1 cells; Fluo-8 calcium fluorescence; scaled to maximal ATP response, vehicle zero; activation, % at 3 µM; 360,000 compounds, 0.48% hits; AID 602248, 2012; in the data active = activation above about 15%;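 note: untransfected CHO-K1 host cells lacking M1 receptor as counterscreen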
OX1R antag-2: OX1R (HCRTR1) antagonists, primary screen, fluorescence, CHO/OX1R cells, Fluo-8 calcium, orexin A; Orexin/Hypocretin receptor type 1 (Homo sapiens), O43613; Fluo-8 calcium fluorescence; inhibition, % at 5 µM; 330,000 compounds, 0.43% hits; AID 434989, 2010;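 active = inhibition above its plate's threshold, mean inhibition of all tested compounds on the plate plus 3 SD, cut at about 37% in these data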;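 note: 0% = orexin A challenge wells and 100% = SB-334867-A antagonist wells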
CHO-K1 Ca antag: nonselective inhibitor or artifact in parental CHO-K1 cells; ATP-induced calcium, Fluo-8 fluorescence; inhibition, % at 3 µM; 360,000 compounds, 0.6% hits;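 active = inhibition above a per-plate cutoff, the plate's mean sample inhibition plus 3 SD, cut at about 24% in these data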;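 note: 0% = DMSO plus EC80 ATP and 100% = DMSO alone without ATP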
M1 PAM parental: nonselective calcium activators in parental CHO-K1 cells, primary screen, counter-screen for M1 PAM project, cell-based, Fluo-8 calcium fluorescence, full deck, 1536-well. ATP EC20; 0% at ATP EC20, 100% at ATP max. activation, % at 3 µM. 360,000 compounds, 0.02% hits. AID 602247, 2012;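 active = activation above the run cutoff, the mean activation of all test compounds plus 3 SD, cut at about 40% in these data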;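 note: peak over basal fluorescence ratio in a 140 s read after ATP addition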
CHO parental Ca: ATP-evoked calcium signal inhibitors, parental CHO, primary screen, counter-screen for OX1R antagonist project, cell-based, fluorescence, Fluo-8 calcium dye; 330,000 compounds, 0.63% hits; parental CHO-K1, ATP-induced calcium, Fluo-8 fluorescence; inhibition, % at 5.6 µM;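 active = inhibition above that plate's mean sample inhibition plus 3 SD, cut at about 26% in these data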;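 note: 0% = ATP-challenged DMSO wells and 100% = DMSO wells without ATP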
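Test system: untransfected parental CHO cell line; also added: ATP stimulus; dosing: 5.6 µM, single dose; signal: calcium-sensitive Fluo-8 fluorescence; measure: percent inhibition of ATP-evoked calcium rise, normalized to controls; benchmarks: low control ATP plus DMSO, high control DMSO only; replication: one well per compound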
The depositor's hits bear a star; . = not tested or not shown.

SMILES	OX1R antag-1	M1 ag parental	OX1R antag-2	CHO-K1 Ca antag	M1 PAM parental	CHO parental Ca
COc1ccc(CN2C(=O)C(CC(C)C)Nc3ncnc(N4CCOCC4)c32)cc1 (centres undefined)	19	0	-4	-7	7	-16
CCc1noc(C)c1C(=O)N1CCC(CCC(=O)Nc2cccc(OC)c2)CC1	10	1	-20	-1	-3	-7
CCOC(=O)c1sc(NC(=O)CSc2ncn[nH]2)c(C#N)c1C	8	18*	-19	3	22	-7
Cc1c[n+]([O-])cc(C)c1[N+](=O)[O-]	.	1	.	-16	12	.
CCn1c(SCC(=O)Nc2nc3c(s2)CCCC3)nnc1-c1ccccc1	49*	2	-12	-4	12	-26
CCOC(=O)CN1C(=O)N[C@@H](c2ccco2)C(C(C)=O)=C1C	7	0	-8	-8	3	-9
Cc1cn2c(N)c(/C=C3\C=Nc4ccccc43)c(=O)nc2s1	45*	2	-11	-10	22	-9
CN1CCN(S(=O)(=O)c2ccc([N+](=O)[O-])cc2)CC1	31*	0	-3	-6	18	0
CC(C)CCN(C(=S)Nc1cccc(F)c1)C1CCN(C(C)C)CC1	6	1	-5	-11	-4	-10
COc1ccc(-c2ccc(C(=O)NCc3ccc(N(C)C)cc3)c3occc23)c(C)c1	.	0	.	4	9	.

Screens (PubChem)
